Data on two compounds can be found in ChEMBL document CHEMBL4052609, “(+)-Strebloside-Induced Cytotoxicity in Ovarian Cancer Cells Is Mediated through Cardiac Glycoside Signaling Networks” (J Nat Prod, 2017).

Test [1] is filed under the species Homo sapiens. In words: Inhibition of sodium potassium ATPase in human OVSAHO cells assessed as downregulation of p53 protein expression at 100 nM after 72 hrs by Western blot analysis. Type of test: cell-based. On the technique in general: In western blotting, separated proteins are transferred to a membrane and probed.
Another test deals with OVCAR-4. Put plainly: Antiproliferative activity against human OVCAR4 cells after 72 hrs by CellTiter 96 aqueous one solution assay. Type of test: functional, cell-based. As to conditions: OVCAR-4, 72 h. The method, boiled down:
(§1)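 Log-phase cells harvested by trypsin with two PBS washes, seeded 5,000/well, incubated overnight. Serial dilutions of compound from DMSO stock added, 72 h exposure. Viability read by absorbance. IC50 (nM) calculated relative to DMSO solvent control.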

The next test deals with OVCAR-5. Put plainly: Antiproliferative activity against human OVCAR5 cells after 72 hrs by CellTiter 96 aqueous one solution assay. As to conditions: OVCAR-5, 72 h. The class given is functional, cell-based. The gist of the method:
as §1

The test system of a further test is KURAMOCHI
In words: Antiproliferative activity against human Kuramochi cells after 72 hrs by CellTiter 96 aqueous one solution assay. Type of test: functional, cell-based. The method, boiled down:
as §1

Test [2] can be described thus: Antiproliferative activity against human IOSE-80 cells after 72 hrs by CellTiter 96 aqueous one solution assay. As to conditions: IOSE80, 72 h. Type of test: cell-based. The method, boiled down: as §1
The subject of the next test is OVCAR-8. Put plainly: Antiproliferative activity against human OVCAR8 cells after 72 hrs by CellTiter 96 aqueous one solution assay. The class given is functional, cell-based. As to conditions: OVCAR-8, 72 h. The method, boiled down:
(§2)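 Log-phase cells harvested by trypsin with two PBS washes, seeded 5,000/well, incubated overnight. Serial dilutions of compound from DMSO stock added, 72 h exposure. Viability read by absorbance. IC50 (nM) calculated relative to DMSO solvent control. Cultures at 37 °C, 5% CO2 in their own media (RPMI, MEM, DMEM, or Medium 199/MCDB for IOSE-80).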

The nature of test [3]: Antiproliferative activity against CD-1 mouse MOE cells derived from 8 to 25 passages after 72 hrs. As to conditions: CD-1, MOE. The class given is cell-based. The gist of the method: (§3)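 MOE cells from pooled oviducts of 8-week-old female CD1 mice in supplemented α-MEM with EGF, insulin, transferrin, selenite, β-estradiol; scrambled and PTEN shRNA/KRAS G12V clones kept under puromycin (plus hygromycin for the mutant). Log-phase cells seeded 5,000/well, overnight, DMSO-dissolved compound added, 72 h; viable cells read by MTS-type absorbance; IC50 in nM relative to DMSO control.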

Test [4] can be described thus: Antiproliferative activity against CD-1 mouse MOE cells derived from 85 to 120 passages after 72 hrs. The class given is functional, cell-based. As to conditions: CD-1, MOE. The gist of the method: as §3
The species entered for test [5] is Homo sapiens. In words: Inhibition of sodium potassium ATPase in human OVCAR3 cells assessed as upregulation of p21 protein expression at 100 nM by Western blot analysis. Type of test: cell-based. The method, boiled down: (§4)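 Treated cells washed with PBS, lysed in RIPA on ice 15 min, cleared 14,000 g at 4 °C; 25 µg protein by BCA run on SDS-PAGE, PVDF, milk block, primary antibody overnight at 4 °C, HRP anti-rabbit, chemiluminescence; actin loading control; densitometry, n = 3, mean ± SEM.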

The species entered for test [6] is Homo sapiens. Put plainly: Inhibition of sodium potassium ATPase in human OVSAHO cells assessed as upregulation of p21 protein expression at 100 nM by Western blot analysis. The class given is cell-based. The method, boiled down:
as §4

In another test the test system is MDA-MB-435. In words: Antiproliferative activity against human MDA-MB-435 cells after 72 hrs by CellTiter 96 aqueous one solution assay. The class given is functional, cell-based. As to conditions: MDA-MB-435, 72 h. The method, boiled down: as §1
A further test relates to MDA-MB-231. In words: Antiproliferative activity against human MDA-MB-231 cells after 72 hrs by CellTiter 96 aqueous one solution assay. The class given is functional, cell-based. As to conditions: MDA-MB-231, 72 h. The method, boiled down:
as §1

Another test deals with HT-29. In words: Antiproliferative activity against human HT-29 cells after 72 hrs by CellTiter 96 aqueous one solution assay. The class given is functional, cell-based. As to conditions: HT-29, 72 h. The method, boiled down: as §1
For test [7], the system named is OVCAR-3. Put plainly: Antiproliferative activity against human OVCAR3 cells after 72 hrs by CellTiter 96 aqueous one solution assay. Type of test: functional, cell-based. As to conditions: OVCAR-3, 72 h. The gist of the method:
as §2

A short description of test [8]: Antiproliferative activity against human OVSAHO cells after 72 hrs by CellTiter 96 aqueous one solution assay. The class given is functional, cell-based. The method, boiled down: as §1
Test [9] can be described thus: Antiproliferative activity against CD-1 mouse MOE cells harboring scrambled RNA after 72 hrs. Type of test: cell-based. As to conditions: CD-1, MOE. The gist of the method:
as §3

Test [10] can be described thus: Antiproliferative activity against CD-1 mouse MOE cells harboring PTENshRNA/KRASG12V mutation after 72 hrs. As to conditions: CD-1, MOE. Type of test: functional, cell-based. The method, boiled down: as §3
Test [11] concerns OVCAR-3. Put plainly: Cell cycle arrest in human OVCAR3 cells assessed as accumulation at G2/M phase at 100 nM after 72 hrs by propidium iodide staining-based flow cytometry method. The class given is functional. The gist of the method:
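Cells in 6-well plates treated 72 h, trypsinized, fixed in 70% ethanol, PBS-washed, stained in PBS with 1 mg/mL RNase and 50 µg/mL propidium iodide for 30 min in the dark at room temperature; DNA content by flow cytometry, phase distribution compared with vehicle.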
A general note: In flow cytometry, cells or beads pass a laser one at a time.

The test system of test [12] is OVCAR-3. Put plainly: Induction of apoptosis in human OVCAR3 cells assessed as upregulation of cleaved caspase 3 expression at 100 nM by Western blot analysis. The class given is functional, cell-based. The method, boiled down: as §4
The subject of test [13] is OVCAR-3. Put plainly: Induction of apoptosis in human OVCAR3 cells assessed as upregulation of cleaved PARP expression at 100 nM by Western blot analysis. The class given is functional, cell-based. The gist of the method:
as §4

Test [14] has as its system OVCAR-3. Put plainly: Induction of apoptosis in human OVCAR3 cells assessed as decrease in Mcl-1 levels at 100 nM by Western blot analysis. Type of test: functional, cell-based. The gist of the method: as §4
For test [15], the system named is OVCAR-3. Put plainly: Induction of apoptosis in human OVCAR3 cells assessed as decrease in Bcl-xL levels at 100 nM by Western blot analysis. Type of test: functional, cell-based. The method, boiled down:
as §4

In the next test the test system is OVSAHO. In words: Induction of apoptosis in human OVSAHO cells assessed as upregulation of cleaved PARP expression at 100 nM after 72 hrs by Western blot analysis. Type of test: functional, cell-based. The gist of the method: as §4
For test [16], the species on record is Homo sapiens. Put plainly: Inhibition of sodium potassium ATPase in human OVCAR3 cells assessed as downregulation of p53 protein expression at 100 nM after 72 hrs by Western blot analysis. The class given is cell-based. The method, boiled down:
as §4

For test [17], the species on record is Homo sapiens. Put plainly: Inhibition of sodium potassium ATPase in human OVSAHO cells assessed as increase in ERK phosphorylation levels at 100 nM after 120 mins by Western blot analysis. Type of test: cell-based. The method, boiled down:
(§5)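 Cells exposed to 100 nM for indicated times; RIPA lysates, 25 µg protein on SDS-PAGE/PVDF probed for phospho-ERK and total ERK (1:500 each), HRP secondary, chemiluminescent detection.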

Test [18] is filed under the species Homo sapiens. Put plainly: Inhibition of sodium potassium ATPase in human OVCAR3 cells assessed as increase in ERK phosphorylation levels at 100 nM after 120 mins by Western blot analysis. Type of test: cell-based. The method, boiled down:
as §5

The species entered for test [19] is Homo sapiens. In words: Inhibition of sodium potassium ATPase in human OVCAR3 cells assessed as reduction in TNFalpha-induced NFkappaB activation at 100 nM after 4 hrs by luciferase reporter gene assay relative to control. The class given is cell-based. The method, boiled down:
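OVCAR3 plated 25,000/well, overnight, transfected 24 h with 0.05 µg/well NF-κB-element luciferase reporter in serum medium; then 10 ng/mL TNFα plus 100 nM compound for 4 h; luciferase luminescence, fold change versus untreated, ANOVA.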

The species entered for test [20] is Homo sapiens. In words: Inhibition of sodium potassium ATPase in human OVCA432 cells assessed as downregulation of p53 protein expression at 100 nM after 72 hrs by Western blot analysis. Type of test: cell-based. The gist of the method:
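Cells exposed to 100 nM for 72 h; RIPA lysates, 25 µg protein on SDS-PAGE/PVDF, anti-p53 (1:500) overnight at 4 °C, HRP secondary, chemiluminescence, actin control; densitometry.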

The term inhibition denotes how much of the control response was suppressed. As usually defined, the pIC50 is the IC50 on a negative log10 scale, so that one unit is a factor of ten. Lower therefore signals a high IC50.

Structures are written as SMILES. pIC50: −log10 of the molar value. Active and inactive are the calls of the source. The calls are words filed in the database; no cut-off is given here. Where only a bound is given, the exact number is not on record here.

Regarding `C[C@H]1O[C@@H](O[C@H]2[C@@H](O)C[C@H](O[C@H]3[C@@H](O)C[C@H](O[C@H]4CC[C@@]5(C)[C@H](CC[C@@H]6[C@@H]5CC[C@]5(C)[C@@H](C7=CC(=O)OC7)CC[C@]65O)C4)O[C@@H]3C)O[C@@H]2C)C[C@H](O)[C@@H]1O` [DIGITOXIN], the inhibition result in the test filed under Homo sapiens [1], in the test listed under Homo sapiens [5], in the test listed under Homo sapiens [6], in the test listed under Homo sapiens [16], in the test filed under Homo sapiens [17] and in the test filed under Homo sapiens [18] was “Active” in each case. Besides, the inhibition entry in the test listed under Homo sapiens [20] was “Active”. The pIC50 is 6.37 in the test on OVCAR-4; 6.49 with OVCAR-5; 5.23 in the test on KURAMOCHI; 7.32 in test [2]; 7.15 in the test with OVCAR-8; < 4.30 in [3]. The pIC50 in test [4] was < 4.30; in the test with MDA-MB-435 it was 7.36; in the test on MDA-MB-231, 6.32; in the test on HT-29, 7.17; with OVCAR-3 [7] it was 6.93; in test [8], 6.60. In addition, the negative-log IC50 (pIC50) in test [9] and in [10] was < 4.30 each time. Further, the outcome in the test with OVCAR-3 [11], in the test with OVCAR-3 [12], in the test with OVCAR-3 [13], in the test on OVCAR-3 [14], with OVCAR-3 [15] and with OVSAHO was Active. The inhibition in the test listed under Homo sapiens [19] was 50%.
On to `CO[C@H]1[C@H](O[C@H]2CC[C@]3(C=O)[C@H]4CC[C@]5(C)[C@@H](C6=CC(=O)OC6)CC[C@]5(O)[C@@H]4CC[C@]3(O)C2)O[C@H](C)[C@H](O)[C@@H]1OC` [STREBLOSIDE], for which the inhibition entry in the test listed under Homo sapiens [1], in the test listed under Homo sapiens [5], in the test listed under Homo sapiens [6], in the test listed under Homo sapiens [16], in the test filed under Homo sapiens [17] and in the test listed under Homo sapiens [18] was “Active” in each case. In addition, in the test listed under Homo sapiens [20], the inhibition result is “Active”. Also, the pIC50 in test [3], in [4], in test [9] and in test [10] was < 4.30 in each case. Besides, the outcome with OVCAR-3 [11], in the test on OVCAR-3 [12], in the test on OVCAR-3 [13], in the test on OVCAR-3 [14], with OVCAR-3 [15] and in the test with OVSAHO was Active. The inhibition in the test filed under Homo sapiens [19] came out at 29%.
